Where a name gives a salt, the structure may show the parent alone. Active and inactive are the calls of the source. No cut-off for these calls is given here.
Legend:
HeLa [1] = experiment: Cytotoxicity against human HeLa cells after 4 days by MTT assay; assay type: functional, cell-based; conditions: 96 h
Procedure, shortened: (§1)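 Cells seeded at 2-4 × 10^4 per well and attached overnight in medium with 10% FBS, 5% CO₂, 37 °C. Medium replaced on day 1 with graded compound concentrations. On day 4, MTT added (0.5 mg/mL final) for 4 h, formazan dissolved in DMSO, absorbance read at 570 nm. IC50 from four-parameter logistic fit; mean ± SD of three experiments in triplicate.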

Nucleic Acid = experiment: Binding affinity to Escherichia coli linearized pBR322 DNA at 100 uM after 2 hrs by agarose gel electrophoresis; assay type: nucleic-acid assay
Procedure, shortened: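 DNA cross-linking: 0.5 µg EcoRI-linearized, ethanol-precipitated pBR322 incubated with compound (100 μM) for 2 h at RT in 10 mM Tris-HCl, 1 mM EDTA, pH 8.0. Run on denaturing 1.2% alkaline agarose (50 mM NaOH, 1 mM EDTA running buffer), then neutralized 1 h in 100 mM Tris, 150 mM NaCl, pH 7.6.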

MCF7 [2] = experiment: Cytotoxicity against human MCF7 cells after 4 days by MTT assay; assay type: functional, cell-based; conditions: MCF7, 96 h; procedure, shortened: as §1
HCT-116 [3] = experiment: Cytotoxicity against human HCT116 cells after 4 days by MTT assay; assay type: functional, cell-based; conditions: HCT-116, 96 h; procedure, shortened: as §1
DU-145 [4] = experiment: Cytotoxicity against human DU145 cells after 4 days by MTT assay; assay type: functional, cell-based; conditions: DU-145, 96 h; procedure, shortened: as §1
MDA-MB-231 = experiment: Cytotoxicity against human MDA-MB-231 cells after 4 days by MTT assay; assay type: functional, cell-based; conditions: MDA-MB-231, 96 h; procedure, shortened: as §1
[5] = target: DNA topoisomerase 2-alpha (Homo sapiens) (UniProt P11388); experiment: Inhibition of human topoisomerase 2alpha-mediated relaxation of supercoiled pBR322 DNA at 100 uM after 30 mins by agarose gel electrophoresis
[6] = target: DNA topoisomerase 2-alpha (Homo sapiens) (UniProt P11388); experiment: Inhibition of human topoisomerase 2alpha-mediated relaxation of supercoiled pBR322 DNA at 20 uM after 30 mins by agarose gel electrophoresis
DU-145 [7] = experiment: Ratio of compound IC50 to adriamycin IC50 for human DU145 cells; assay type: functional
MCF7 [8] = experiment: Ratio of compound IC50 to adriamycin IC50 for human MCF7 cells; assay type: functional
HeLa [9] = experiment: Ratio of compound IC50 to adriamycin IC50 for human HeLa cells; assay type: functional
HCT-116 [10] = experiment: Ratio of compound IC50 to adriamycin IC50 for human HCT116 cells; assay type: functional

DNA topoisomerase 2-alpha (Homo sapiens), sequence (P11388 whole entry): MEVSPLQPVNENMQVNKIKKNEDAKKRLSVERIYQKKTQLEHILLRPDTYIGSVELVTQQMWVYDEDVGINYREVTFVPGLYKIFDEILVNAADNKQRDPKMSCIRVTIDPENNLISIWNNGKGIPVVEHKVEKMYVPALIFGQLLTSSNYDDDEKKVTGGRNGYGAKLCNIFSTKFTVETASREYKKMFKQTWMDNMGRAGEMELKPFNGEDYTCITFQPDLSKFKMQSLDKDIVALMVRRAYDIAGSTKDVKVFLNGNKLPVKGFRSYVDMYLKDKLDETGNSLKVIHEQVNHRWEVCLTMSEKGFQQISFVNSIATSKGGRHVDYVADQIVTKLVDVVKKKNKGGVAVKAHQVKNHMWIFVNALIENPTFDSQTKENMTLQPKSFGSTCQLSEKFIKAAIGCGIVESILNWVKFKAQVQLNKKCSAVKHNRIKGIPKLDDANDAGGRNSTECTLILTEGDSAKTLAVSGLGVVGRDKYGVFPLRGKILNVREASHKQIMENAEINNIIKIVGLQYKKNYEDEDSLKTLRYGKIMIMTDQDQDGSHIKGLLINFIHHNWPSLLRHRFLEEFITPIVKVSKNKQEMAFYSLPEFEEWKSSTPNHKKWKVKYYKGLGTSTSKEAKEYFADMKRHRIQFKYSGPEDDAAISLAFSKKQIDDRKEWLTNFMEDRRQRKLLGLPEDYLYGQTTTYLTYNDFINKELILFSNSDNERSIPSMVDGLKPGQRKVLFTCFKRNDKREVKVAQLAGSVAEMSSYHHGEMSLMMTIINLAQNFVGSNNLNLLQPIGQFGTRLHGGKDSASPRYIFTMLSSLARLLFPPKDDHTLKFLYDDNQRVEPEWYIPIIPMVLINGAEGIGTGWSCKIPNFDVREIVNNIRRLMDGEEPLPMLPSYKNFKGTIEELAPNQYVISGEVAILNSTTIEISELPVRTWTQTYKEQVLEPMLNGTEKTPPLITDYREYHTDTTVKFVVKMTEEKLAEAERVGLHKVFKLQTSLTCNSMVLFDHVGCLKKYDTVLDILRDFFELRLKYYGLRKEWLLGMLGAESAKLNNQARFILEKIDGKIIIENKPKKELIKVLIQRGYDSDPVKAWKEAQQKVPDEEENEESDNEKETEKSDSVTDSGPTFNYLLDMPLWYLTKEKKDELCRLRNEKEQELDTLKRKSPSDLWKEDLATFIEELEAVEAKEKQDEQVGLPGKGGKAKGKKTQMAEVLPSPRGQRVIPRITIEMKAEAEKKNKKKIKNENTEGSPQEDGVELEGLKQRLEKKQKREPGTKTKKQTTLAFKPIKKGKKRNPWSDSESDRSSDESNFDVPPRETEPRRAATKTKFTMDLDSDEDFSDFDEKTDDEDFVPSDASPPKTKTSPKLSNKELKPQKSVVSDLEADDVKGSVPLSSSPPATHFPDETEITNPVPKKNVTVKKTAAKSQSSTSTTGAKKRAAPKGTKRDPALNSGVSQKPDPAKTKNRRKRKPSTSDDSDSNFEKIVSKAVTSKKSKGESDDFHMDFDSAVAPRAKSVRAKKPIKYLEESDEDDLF

Compound | Activity (Nucleic Acid) | inhibition [5] | inhibition [6] | IC50 (HeLa [1]) | IC50 (MCF7 [2]) | IC50 (HCT-116 [3]) | IC50 (DU-145 [4]) | IC50 (MDA-MB-231) | Ratio IC50 (DU-145 [7]) | Ratio IC50 (MCF7 [8]) | Ratio IC50 (HeLa [9]) | Ratio IC50 (HCT-116 [10])
CC[C@@]1(O)C(=O)OCc2c1cc1n(c2=O)Cc2cc3ccccc3nc2-1 [CAMPTOTHECIN] | – | – | – | 1.1 µM | 14.2 µM | 2.3 µM | – | – | – | – | – | –
COc1cc([C@@H]2c3cc4c(cc3[C@@H](O[C@@H]3O[C@@H]5CO[C@@H](C)O[C@H]5[C@H](O)[C@H]3O)[C@H]3COC(=O)[C@H]23)OCO4)cc(OC)c1O [ETOPOSIDE] | – | – | – | – | 17.5 µM | 11.9 µM | 13.8 µM | – | – | – | – | –
COc1cc(OCC2CO2)cc2oc3ccccc3c(=O)c12 (centres undefined) | – | 51% | 5% | 10.5 µM | 14 µM | 6.6 µM | 1.5 µM | 10.9 µM | – | – | – | –
COc1cccc2c1C(=O)c1c(O)c3c(c(O)c1C2=O)C[C@@](O)(C(=O)CO)C[C@@H]3O[C@H]1C[C@H](N)[C@H](O)[C@H](C)O1 [DOXORUBICIN HYDROCHLORIDE] | – | – | – | – | – | 4 µM | 1.4 µM | 4.4 µM | – | – | – | –
CC1(COc2cc(O)c3c(=O)c4ccccc4oc3c2)CO1 (centres undefined) | – | 25% | 11% | 14.3 µM | 15 µM | 12.1 µM | 18.9 µM | 41.7 µM | – | – | – | –
COc1cccc2c(=O)c3c(OC)cc(OCC(O)CCl)cc3oc12 (centres undefined) | – | 83% | 2% | 59.5 µM | 51.7 µM | 16.4 µM | 15.3 µM | 56 µM | – | – | – | –
COc1cccc2c(=O)c3c(O)cc(OCC(C)(O)CCl)cc3oc12 (centres undefined) | – | 85% | 41% | 68.2 µM | 88.4 µM | 15.8 µM | 7.2 µM | 15.4 µM | – | – | – | –

The next lines start with results.

Activity (Nucleic Acid) | inhibition [5] | inhibition [6] | Compound | IC50 (HeLa [1]) | IC50 (MCF7 [2]) | IC50 (HCT-116 [3]) | IC50 (DU-145 [4]) | IC50 (MDA-MB-231) | Ratio IC50 (DU-145 [7]) | Ratio IC50 (MCF7 [8]) | Ratio IC50 (HeLa [9]) | Ratio IC50 (HCT-116 [10])
Active | 71% | 9% | COc1cccc2c(=O)c3c(OCC4CO4)cc(OCC4CO4)cc3oc12 (centres undefined) | 4.7 µM | 9.9 µM | 2 µM | 2.4 µM | 5.4 µM | – | – | – | –
– | 4% | 0% | COc1cccc2c(=O)c3c(OC)cc(OCC4CO4)cc3oc12 (centres undefined) | 6.2 µM | 8 µM | 1.5 µM | 0.8 µM | 3.8 µM | 2 | 2 | 2 | 2
– | 65% | 27% | COc1cccc2c(=O)c3c(OCC(O)CCl)cc(OCC4CO4)cc3oc12 (centres undefined) | 41.7 µM | 69 µM | 9.9 µM | 3.9 µM | 18.9 µM | – | – | – | –
Active | 41% | 24% | CC1(COc2cc(OCC3(C)CO3)c3c(=O)c4ccccc4oc3c2)CO1 (centres undefined) | 15.8 µM | 15.2 µM | 2.6 µM | 3.9 µM | 68.2 µM | – | – | – | –
Active | 48% | 15% | COc1cccc2c(=O)c3c(OCC4(C)CO4)cc(OCC4(C)CO4)cc3oc12 (centres undefined) | 1.5 µM | 2.5 µM | 0.8 µM | 0.9 µM | 5.1 µM | 2 | 2 | 2 | 2
– | 52% | 20% | CC(O)(CCl)COc1cc(O)c2c(=O)c3ccccc3oc2c1 (centres undefined) | > 100 µM | > 100 µM | 47.1 µM | > 100 µM | > 100 µM | – | – | – | –
– | 23% | 3% | COc1cccc2c(=O)c3c(O)cc(OCC4(C)CO4)cc3oc12 (centres undefined) | > 100 µM | > 100 µM | 69.1 µM | > 100 µM | > 100 µM | – | – | – | –
– | 33% | 1% | COc1cc(OCC(O)CCl)cc2oc3ccccc3c(=O)c12 (centres undefined) | > 100 µM | > 100 µM | 21.6 µM | 40.1 µM | > 100 µM | – | – | – | –

— ChEMBL document CHEMBL1240462, “Synthesis and pharmacological evaluation of new methyloxiranylmethoxyxanthone analogues” (Eur J Med Chem, 2010)
